Measured values reported in publication PMC7569488 (Science signaling, 2020).
Positions count from the first letter of the chain named.

Key:
MKP3 and MKP1 = settings: cited from earlier work
C2C12 myoblasts [1] = test: C2C12 myoblast proliferation; format: cell-based, mouse; settings: C2C12, 72 hr
C2C12 myoblasts [2] = test: C2C12 myoblast differentiation; format: cell-based, mouse; settings: C2C12, 72 h
How it was run: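 C2C12 myoblasts were plated in growth medium, then switched to DMEM with 0.1% FBS, 5 μg/mL insulin and 5 μg/mL selenium, plus DMSO vehicle or test compound. Differentiation ran 72 hr. Cells were stained with MF20 antibody (myosin heavy chain) and DAPI. Fusion index = % of nuclei in myotubes with ≥2 nuclei over total nuclei, counted from ≥10 fields. Means ± SEM; two-tailed t-test.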

MKP5-CD [3] = target: T1, MKP5-CD (Homo sapiens, UniProt Q9Y6W6); test: DiFMUP steady-state kinetic assay; format: biochemical; settings: DiFMUP substrate
T1 sequence (Q9Y6W6 320-467): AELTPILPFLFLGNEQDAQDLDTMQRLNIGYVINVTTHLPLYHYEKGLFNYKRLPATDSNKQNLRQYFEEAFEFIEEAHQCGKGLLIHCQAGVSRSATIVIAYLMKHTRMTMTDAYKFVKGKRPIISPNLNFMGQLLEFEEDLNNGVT

[4] = target: T2, MKP5 M431L/T432D double mutant (Homo sapiens, UniProt Q9Y6W6, M431L/T432D); test: Malachite green assay, MKP5 M431L/T432D double mutant; format: biochemical; settings: p38α MAPK phosphopeptide
T2 sequence (Q9Y6W6 320-467 M431L/T432D): T1 sequence (Q9Y6W6 320-467) with M112L, T113D

ERK1/2 [5] = test: ERK1/2 activation in C2C12 myoblasts; format: cell-based, mouse; settings: even at the highest concentration
How it was run: (§1)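 C2C12 myoblasts (ATCC) were treated with test compound (0, 10, 25, 50 μM) overnight, serum-starved 4 h, lysed and immunoblotted. Antibodies: phospho-ERK1/2 Thr202/Tyr204, phospho-JNK Thr183/Tyr185, phospho-p38α Thr180/Tyr182, plus the matching total proteins. The pMAPK/MAPK ratio was quantified by direct fluorescence imaging. Four independent experiments; means ± SEM; two-tailed t-test.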

Smad2 = test: TGF-β1-mediated Smad2 phosphorylation in MEFs; format: cell-based, mouse; settings: TGF-β1 1 ng/ml 10 minutes
JNK [6] = test: JNK phosphorylation in MEFs; format: cell-based, mouse
How it was run: (§2)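 Mouse embryo fibroblasts were derived from Mkp5+/+ and Mkp5−/− embryos (days 13-14) and spontaneously immortalized. Cells were treated with test compound overnight, serum-starved 4 h, then stimulated with TGF-β1 (1 ng/ml) for 10 min. Lysates were immunoblotted for phospho- and total MAPK, and the ratio was quantified by fluorescence imaging. 3-6 independent experiments; means ± SEM; t-test.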

p38α MAPK [7] = test: p38α MAPK phosphorylation in MEFs; format: cell-based, mouse
How it was run: as §2

MKP5 single mutant M431L = target: T3, MKP5 single mutant M431L (Homo sapiens, UniProt Q9Y6W6, M431L); test: Malachite green assay, MKP5 M431L mutant; format: biochemical
T3 sequence (Q9Y6W6 320-467 M431L): T1 sequence (Q9Y6W6 320-467) with M112L

MKP5-CD [8] = target: T1, MKP5-CD; test: Phosphate sensor steady-state kinetic assay with full-length p38α MAPK substrate; format: biochemical
MKP5 single mutant T432D = target: T4, MKP5 single mutant T432D (Homo sapiens, UniProt Q9Y6W6, T432D); test: Malachite green assay, MKP5 T432D mutant; format: biochemical
T4 sequence (Q9Y6W6 320-467 T432D): T1 sequence (Q9Y6W6 320-467) with T113D

MKP3 = test: DiFMUP phosphatase assay, MKP3; format: biochemical; settings: DiFMUP substrate
JNK [9] = test: JNK activation in C2C12 myoblasts; format: cell-based, mouse; settings: highest concentration of Compound 1
How it was run: as §1

ERK1/2 [10] = test: ERK1/2 phosphorylation in MEFs; format: cell-based, mouse; settings: Mkp5−/− MEFs
How it was run: as §2

[11] = system: MKP5 mutants M431L, T432D and M431L/T432D; test: Binding affinity for Met431/Thr432 mutants; design: species or system human
MKP5-CD [12] = target: T1, MKP5-CD; test: Transient stopped-flow kinetic assay with DiFMUP; format: biochemical
[13] = system: MKP5-CD Tyr^435 mutants (alanine, serine, tryptophan); test: Binding and inhibition experiments with Tyr435 mutants; format: biochemical, human; settings: Y435A, Y435S, Y435W
MKP5-CD [14] = target: T1, MKP5-CD; test: Malachite green phosphatase assay with p38α MAPK phosphopeptide substrate; format: biochemical
MKP7 = test: p38α MAPK phosphopeptide phosphatase assay, MKP7; format: biochemical; settings: p38α MAPK phosphopeptide substrate
How it was run: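 MKP7-CD (residues 156-301) and MKP5-CD were E. coli-expressed and thrombin-cleaved. Each was assayed with the p38α MAPK diphosphopeptide DDE(Nle)(pT)G(pY)VATR, and released phosphate was detected by malachite green. Activity was normalized to DMSO control and fit to a hyperbolic inhibition equation. The IC50 for MKP7-CD was compared with the IC50 for MKP5-CD.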

Solubility = format: physicochemical
PTP-1B = target: T5, PTP-1B (Homo sapiens, UniProt P18031); test: Phosphatase selectivity assay, PTP-1B; format: biochemical
T5 sequence (P18031 1-435): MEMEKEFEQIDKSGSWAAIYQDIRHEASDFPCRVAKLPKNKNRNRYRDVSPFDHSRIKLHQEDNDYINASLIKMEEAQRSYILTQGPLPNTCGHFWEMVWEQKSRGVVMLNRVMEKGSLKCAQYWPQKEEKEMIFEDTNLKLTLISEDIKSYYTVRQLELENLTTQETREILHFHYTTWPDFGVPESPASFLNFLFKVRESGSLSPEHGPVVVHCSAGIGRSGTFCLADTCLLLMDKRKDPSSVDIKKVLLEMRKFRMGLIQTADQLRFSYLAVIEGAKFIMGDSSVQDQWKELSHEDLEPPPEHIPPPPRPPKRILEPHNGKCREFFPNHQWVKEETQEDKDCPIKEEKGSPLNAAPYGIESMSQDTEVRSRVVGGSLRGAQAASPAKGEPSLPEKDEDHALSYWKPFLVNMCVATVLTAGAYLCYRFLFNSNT

p38α MAPK [15] = test: p38α MAPK activation in C2C12 myoblasts; format: cell-based, mouse; settings: highest concentration of Compound 1, dose-dependent
How it was run: as §1

Q: For `O=C1/C(=C/c2ccccc2)C(NC2CCCCC2)c2ccccc21` (centres unmarked) [BCI], which “relative potency MKP3 versus MKP1” value (MKP3 and MKP1) is on record?
A: relative equipotency

Q: Which “myoblast proliferation (BrdU-positive cells)” value (C2C12 myoblasts [1]) does the source give for `CSc1scc2c1-c1nc(SCC(=O)C(C)(C)C)ncc1CC2` [Compound 1, 3,3-dimethyl-1-((9-(methylthio)-5,6-dihydrothieno[3,4-h]quinazolin-2-yl)thio)butan-2-one] here?
A: did not affect C2C12 myoblast proliferation

Q: What about the “myoblast differentiation (myotube fusion index)” value (C2C12 myoblasts [2]) of the same compound?
A: significantly increased

Q: And the “α (mixed mechanism of inhibition)” value (MKP5-CD [3])?
A: 4.2

Q: And the “inhibition of MKP5 M431L/T432D double mutant” value [4]?
A: nearly abolished inhibition

Q: What about the “activation of ERK1/2” value (ERK1/2 [5]) of the same compound?
A: did not alter the activation of ERK1/2

Q: What about the “TGF-β1-mediated Smad2 phosphorylation” value (Smad2; Mkp5+/+ MEFs) of the same compound?
A: inhibited TGF-β1-mediated Smad2 phosphorylation

Q: And the “TGF-β1-mediated Smad2 phosphorylation” value (Smad2; Mkp5−/− MEFs)?
A: failed to inhibit Smad2 phosphorylation further

Q: And the “phosphorylation of JNK” value (JNK [6]; Mkp5−/− MEFs)?
A: did not result in additional phosphorylation

Q: And the “phosphorylation of JNK” value (JNK [6]; wild type MEFs)?
A: dose-dependent increase

Q: What about the “phosphorylation of p38α MAPK” value (p38α MAPK [7]; Mkp5−/− MEFs) of the same compound?
A: did not result in additional phosphorylation

Q: And the “phosphorylation of p38α MAPK” value (p38α MAPK [7]; wild type MEFs)?
A: dose-dependent increase

Q: What about the IC50 (MKP5 single mutant M431L) of the same compound?
A: 99 µM

Q: And the Ki (MKP5-CD [8])?
A: 8.9 ± 2.2 µM

Q: And the “α (mixed-mechanism inhibition)” value (MKP5-CD [8]; full-length p38α MAPK substrate)?
A: ≈ 17.4

Q: And the IC50 (MKP5 single mutant T432D)?
A: 61 µM

Q: What about the “increase in IC50 for MKP3 relative to MKP5” value (MKP3) of the same compound?
A: at least 16 fold

Q: And the JNK activation (JNK [9])?
A: up to 2 fold

Q: And the ERK1/2 phosphorylation (ERK1/2 [10])?
A: unaffected

Q: And the “binding affinity for M431L, T432D and M431L/T432D mutants” value [11]?
A: Concomitant reductions in the binding affinity

Q: And the “fold change of burst rate (k1)” value (MKP5-CD [12]; 20 and 40 μM Compound 1)?
A: 7 fold

Q: And the “burst rate (k1) in the presence of Compound 1” value (MKP5-CD [12]; 20 and 40 μM Compound 1 (8.4 ± 0.2 s^−1 without))?
A: 1.2 ± 0.02 s⁻¹

Q: What about the “binding to and inhibition of Tyr435 mutants” value [13] of the same compound?
A: capable of binding to and inhibiting the activity of only the Y435W mutant

Q: And the IC50 (MKP5-CD [14]; IC50 against MKP5-CD, p38α MAPK phosphopeptide substrate)?
A: ~3.9 µM

Q: What about the “extent of inhibition of MKP5-CD phosphatase activity” value (MKP5-CD [14]; p38α MAPK phosphopeptide) of the same compound?
A: did not fully inhibit

Q: What about the “increase in IC50 for MKP7 relative to MKP5” value (MKP7) of the same compound?
A: at least 16 fold

Q: And the solubility (Solubility)?
A: modest solubility

Q: What about the IC50 (PTP-1B) of the same compound?
A: > 100 µM

Q: And the “activation of p38α MAPK” value (p38α MAPK [15])?
A: up to 4 fold
